Screens as filed in PubChem.
This is a sample that favours compounds with a hit; in the whole collection about 3.7% have one here.
hERG rescue – hERG rescue from dofetilide block, primary screen, cell-based, CHO-hERG, FluxOR thallium flux, dofetilide IC70; Voltage-gated inwardly rectifying potassium channel KCNH2 (Homo sapiens), Q12809; dofetilide IC70 present; activation (rescue from dofetilide block), less the hit threshold, % at 10 µM; hit rate 0.51% among 310,000;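 active = activation above the mean of controls blocked by dofetilide plus 5 SD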;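 note: thallium influx through hERG after potassium depolarization seen as dye fluorescence rise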
KCNK3 block – human KCNK3 channel inhibitors, primary screen, CHO cells, FluxOR thallium flux, B-score; Potassium channel subfamily K member 3 (Homo sapiens), O14649; FluxOR fluorescence; hits give low values; B-score at 10 µM; hit rate 0.84% among 340,000;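 active = B-score under library mean minus 4 SD, starting fluorescence ratio at most library mean plus 5 SD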;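 note: more negative B-score means stronger inhibition of thallium flux through KCNK3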
KCNK9 block – KCNK9 potassium channel inhibitors, primary screen, HEK293 cells, thallium flux. hit rate 1.2% among 310,000. Potassium channel subfamily K member 9 (Homo sapiens), Q9NPC2. FluxOR thallium flux fluorescence; hits give low values. B-score at 10 µM;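 active = ratio B-score over 3 SD below the library mean, with starting fluorescence within 5 SD of its mean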;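 note: negative B-score means less thallium flux so channel inhibition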
Kir21 block – inhibitors of mouse Kir2.1 inward-rectifier potassium channel; Inward rectifier potassium channel 2 (Mus musculus), P35561; HEK293-Kir2.1, FluxOR thallium flux fluorescence; hits give low values; B-score at 10 µM; hit rate 0.85% among 310,000; AID 1672, 2009;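 active = fluorescence ratio B-score at or below minus 3 SD of library scores, with starting-brightness B-score within 2 SD, cut at about -4.2 in these data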;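 note: channel flux triggered by added potassium and thallium sulfate stimulus; B-score of peak minus minimum fluorescence over baseline after thallium stimulus; more negative B-score means stronger Kir2.1 block with less thallium influx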
KCNQ1 pot – potentiators or activators of KCNQ1 channel, primary screen, cell-based, thallium flux, high-throughput. Potassium voltage-gated channel subfamily KQT member 1 (Homo sapiens), P51787. CHO-K1 KCNQ1, thallium flux FluxOR fluorescence; hits give high values. B-score at 10 µM. hit rate 0.35% among 310,000. AID 2648, 2010;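 active = fluorescence ratio B-score, a plate-corrected score, at least three library SD, with initial intensity B-score within 5 SD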
Target sequence (P51787 whole entry, looked up): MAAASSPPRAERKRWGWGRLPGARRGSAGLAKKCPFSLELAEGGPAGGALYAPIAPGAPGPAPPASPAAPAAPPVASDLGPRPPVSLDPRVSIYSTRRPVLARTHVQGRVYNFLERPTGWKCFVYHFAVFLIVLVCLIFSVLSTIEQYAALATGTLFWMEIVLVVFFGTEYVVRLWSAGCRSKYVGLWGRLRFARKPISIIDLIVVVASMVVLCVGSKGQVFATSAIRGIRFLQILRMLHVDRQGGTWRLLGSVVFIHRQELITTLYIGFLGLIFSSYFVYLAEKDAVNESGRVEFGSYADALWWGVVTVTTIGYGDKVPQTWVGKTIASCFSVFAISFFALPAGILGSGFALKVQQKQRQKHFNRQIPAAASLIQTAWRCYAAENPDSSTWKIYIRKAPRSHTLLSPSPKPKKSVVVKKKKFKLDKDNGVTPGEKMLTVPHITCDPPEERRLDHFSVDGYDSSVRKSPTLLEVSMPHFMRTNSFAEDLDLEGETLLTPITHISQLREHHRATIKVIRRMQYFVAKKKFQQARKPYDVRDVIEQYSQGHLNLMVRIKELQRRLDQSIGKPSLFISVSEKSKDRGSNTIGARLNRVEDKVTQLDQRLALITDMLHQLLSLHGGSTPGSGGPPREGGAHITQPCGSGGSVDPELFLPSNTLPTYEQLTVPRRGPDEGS
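assay system = KCNQ1-transfected CHO-K1 cells | medium = assay buffer with matched DMSO | probe or stimulus = depolarizing K+/Tl+ stimulus, K2SO4 and Tl2SO4 each 12.5 mM in 5x stock | dosing = single dose | incubation = dye 90 min, compound 20 min, room temperature | detection = kinetic FluxOR fluorescence, 10 s baseline plus 110 s post-stimulus | evaluation = ratio B score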
KCNQ1 block – inhibitors of human KCNQ1 channel, primary screen, cell-based, thallium flux, high-throughput | hit rate 1.3% among 310,000 | CHO-K1 KCNQ1, FluxOR thallium flux fluorescence; hits give high values | AID 2642, 2010 | Potassium voltage-gated channel subfamily KQT member 1 (Homo sapiens), P51787 | B-score at 10 µM;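 active = compounds whose thallium flux B-score, printed positive for inhibition, exceeds three library SD while starting fluorescence stays within three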;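 note: channel opened by potassium depolarization with thallium stimulus after 20 min compound exposure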
KCNQ1 block val – KCNQ1 potassium channel inhibitors, confirmation, cell-based, Tl flux, duplicate; shares compounds with KCNQ1 block; KCNQ1 cell line, FluxOR thallium flux fluorescence; inhibition, % at 10 µM; hit rate 93% among 1,600; AID 588353, 2011;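 active = primary screen active, with duplicate mean exceeding buffer control mean plus 3 SD of buffer wells, cut at about 28% in these data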;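 note: 0% = buffer control ratio and 100% = XE991 inhibitor control ratio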
CHO KCNQ1 ctr – thallium flux effects in parental CHO cells, counter-screen for KCNQ1 inhibitor project, cell-based, Tl flux; shares compounds with KCNQ1 block; parental CHO-K1, FluxOR thallium flux fluorescence ratio; hits give low values; zero means no signal rise above baseline; fluorescence ratio (Tl flux) at 10 µM; hit rate 21% among 1,600; AID 588366, 2011;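 active = mean of duplicate thallium-flux fluorescence ratios in parental host cells more than 5 SD below the buffer control mean, cut at about 0.38 in these data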;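 note: ratio is peak minus minimum fluorescence divided by baseline fluorescence; actives read low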
KCNQ1 APC inh – KCNQ1 channel inhibitors, confirmation, orthogonal assay, cell-based, automated electrophysiology | shares compounds with KCNQ1 block | KCNQ1-CHO cells, automated patch clamp current | calls only at 10 µM | hit rate 20% among 490;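 active = KCNQ1 current drop exceeding 3 SD of negative control wells, seen in both duplicate runs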;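 note: steady state current during a 2 s step from -80 to +40 mV; negative values mean current inhibition and positive values mean potentiation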
KCNQ2 spec – KCNQ2 channel inhibition, selectivity assay for KCNQ1 inhibitor project, cell-based | shares compounds with KCNQ1 block | KCNQ2 cells, FluxOR thallium flux fluorescence | inhibition, % at 10 µM | hit rate 71% among 1,600 | AID 651746, 2012;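 active = mean percent inhibition of the KCNQ2 thallium signal more than 5 SD above the buffer-only control wells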;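 note: KCNQ2 expressed in CHO cells; 0% = buffer control wells and 100% = XE-991 inhibitor control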
KCNQ1-KCNE1 inh – KCNQ1/KCNE1 channel inhibition, selectivity assay for KCNQ1 inhibitor project, CHO-K1 cells, thallium flux, FluxOR. shares compounds with KCNQ1 block. FluxOR thallium flux fluorescence. inhibition, % at 10 µM. hit rate 77% among 1,600;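 active = mean percent inhibition of duplicate wells above the buffer-only control mean plus 3 SD of those controls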;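 note: 0% = buffer only wells and 100% = XE-991 inhibitor control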
KCNK9 block conf – KCNK9 potassium channel inhibitors, confirmation, HEK293 cells, thallium flux, duplicate | shares compounds with KCNK9 block | FluxOR thallium flux fluorescence | inhibition, % at 10 µM | hit rate 43% among 4,900 | AID 492992, 2010;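 active = thallium signal inhibited by more than 5 SD of the compound-free buffer control wells, on both duplicate plates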;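 note: 0% = assay buffer control wells without compound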
Kir21 sel – mouse Kir2.1 channel inhibition, confirmation, selectivity assay for KCNK9 modulator project, cell-based, HEK293, thallium flux | inhibition, % at 10 µM | Kir2.1 cells, FluxOR thallium flux fluorescence | AID 492993, 2010 | shares compounds with KCNK9 block | hit rate 4% among 4,900;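 active = thallium signal drop more than 5 SD beyond the mean of the no-compound control wells, seen in both duplicate plates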;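 note: signal is fluorescence rise after thallium addition divided by baseline fluorescence; plate controls were assay buffer only for no effect and full block by chlorpromazine control for full effect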
KCNK9 uninduced – thallium flux in non-induced HEK293 cells, confirmation, counter-screen for KCNK9 inhibitor project, cell-based, second counter screen, non-induced KCNK9-HEK293; shares compounds with KCNK9 block; FluxOR thallium flux; inhibition, % at 10 µM; hit rate 40% among 4,900; AID 492997, 2010;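 active = thallium signal drop beyond 5 SD of the untreated control mean, on both duplicate plates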;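 note: plate controls were buffer only IC0 wells for no effect and SID17386958 at its maximal inhibitory level for full effect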
The depositor's hits bear a star; i = inactive; . = no result shown; + = active, no number.

SMILES	hERG rescue	KCNK3 block	KCNK9 block	Kir21 block	KCNQ1 pot	KCNQ1 block	KCNQ1 block val	CHO KCNQ1 ctr	KCNQ2 spec	KCNQ1-KCNE1 inh	KCNK9 block conf	Kir21 sel	KCNK9 uninduced	others
CC(C)CC(C(=O)Nc1oc(-c2ccco2)c(-c2ccco2)c1C#N)N1C(=O)c2ccccc2C1=O (stereo unspecified)	2.8	-10.9*	-10.7*	2.15	i	9*	112.0*	0.418	88.3%*	65.0%*	71.5%*	i	26.5%*	KCNQ1 APC inh=i
COc1ccc(-c2ocnc2C(=O)N2CCN(C(c3ccccc3)c3ccccc3)CC2)cc1	-12.5	i	-14.2*	-0.1	i	8*	79.5*	0.424	87.7%*	94.5%*	68.0%*	i	36.5%*
COc1ccc(-c2cc3nc(-c4ccccc4)cc(N4CCCC(O)C4)n3n2)cc1 (stereo unspecified)	-21.6	i	i	-1.02	i	9*	104.5*	0.438	112.0%*	184.0%*	i	i	i	KCNQ1 APC inh=i
Clc1ccc2oc(SCc3cccnc3)nc2c1	-5.0	i	i	-2.04	i	i	.	.	.	.	.	.	.
O=C(c1cnccn1)N1CCCC(N2CCN(c3cccc(Cl)c3)CC2)C1 (stereo unspecified)	-6.8	i	i	-1.09	i	i	.	.	.	.	.	.	.
CN(C=O)c1cc([N+](=O)[O-])ccc1OCc1ccccc1	.	i	.	.	.	.	.	.	.	.	.	.	.
CCCN(CC(=O)Nc1cc(Cl)cc(Cl)c1)CC(=O)Nc1ccc(F)c(F)c1F	-9.5	i	-13.3*	2.47	i	6*	132.0*	0.331*	119.3%*	159.0%*	55.0%*	i	46.5%*
COc1ccc(NC(=O)C2Cc3ccccc3O/C2=N\O)cc1 (stereo unspecified)	-3.7	i	i	1.41	i	i	.	.	.	.	.	.	.
CCOc1ccc2[nH]c3c(NCC(C)C)ncnc3c2c1	-16.4	i	i	-1.53	i	6*	69.0*	0.444	93.7%*	69.5%*	.	.	.
O=C1c2cccc(OCc3ccc(F)cc3)c2CCN1Cc1ccc(F)cc1	-17.0	i	-15.1*	1.45	i	6*	126.0*	0.414	115.0%*	148.5%*	66.0%*	i	i	KCNQ1 APC inh=i
O=S(=O)(c1ccc(Cl)s1)N1CCC(Cc2ccccc2)CC1	-12.6	i	i	0.31	i	6*	71.5*	0.431	113.7%*	56.0%*	i	i	i
Cc1cccc(N2CCN(C(=O)COc3ccc4c(c3)CCC4)CC2)c1C	-10.3	i	i	-1.3	i	6*	102.0*	0.462	99.7%*	109.0%*	i	i	i	KCNQ1 APC inh=i
O=[N+]([O-])c1ccc(Sc2cccc[n+]2[O-])c2nonc12	-52.3	-13.7*	-15.7*	-6.34*	i	18*	140.0*	0.26*	i	+	74.5%*	66.0%*	78.0%*
COc1cc(NC(=O)COc2ccc(Cl)cc2)ccc1NC(=O)C(C)C	1.7	i	i	0.33	i	i	.	.	.	.	.	.	.
Cc1cc(NC(=O)COc2ccccc2C)ccc1NC(=O)c1cccs1	-13.0	i	i	-0.78	i	i	.	.	.	.	.	.	.
Cc1ccc(NC(=O)c2ccc(C)cc2)cc1	-7.0	i	i	1.58	i	i	.	.	.	.	.	.	.
COc1ccc(CC(=O)Nc2nc3ccccc3[nH]2)cc1	-6.3	i	i	2.09	i	i	.	.	.	.	.	.	.
COc1cccc(-c2ccc(C#N)c(OC(=O)c3ccc(Cl)cc3)n2)c1	-2.4	i	i	0.11	i	i	.	.	.	.	.	.	.
Cc1cc(C)c(S(=O)(=O)c2ccccc2C)c(SCC(C)C)n1	-10.7	i	-14.2*	-0.12	i	9*	115.0*	0.417	112.0%*	95.0%*	50.0%*	i	41.5%*	KCNQ1 APC inh=i
Cc1cc(Cl)ccc1OC(C)C(=O)Nc1ccccc1N1CCOCC1 (stereo unspecified)	-4.6	i	-9.3*	0.76	i	6*	87.5*	0.316*	101.3%*	139.5%*	38.5%*	44.0%*	46.0%*
Cc1cccc(NC(=O)c2ccc(COc3ccc(Cl)cc3Cl)o2)n1	-3.6	i	i	-1.55	i	i	.	.	.	.	i	i	i
